Reference: ChEMBL document CHEMBL1122336, “Aromatic amidines: comparison of their ability to block respiratory syncytial virus induced cell fusion and to inhibit plasmin, urokinase, thrombin, and trypsin” (J Med Chem, 1983)

Experiments:
[1] = system: HEp-2; experiment: Minimum concentration required for the complete blockage of virus induced cell […]; cytotoxic at 100 uM; type: functional, cell-based; settings: Homo sapiens
[2] = target: Plasminogen (Homo sapiens, UniProt P00747); experiment: Inhibition constant against human plasminogen
Method in brief: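 Amidase assay with plasmin on N-benzoyl-DL-arginine p-nitroanilide (BAPNA), run at pH 7.6 and 37 °C. Ki was derived from a Dixon plot of reciprocal initial velocities against inhibitor concentrations at two substrate levels.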

[3] = target: Prothrombin (Bos taurus, UniProt P00735); experiment: Inhibition constant against bovine thrombin
[4] = target: T1, Serine protease 1 (Bos taurus, UniProt P00760); experiment: Inhibition constant against bovine trypsin
T1 sequence (P00760 whole entry): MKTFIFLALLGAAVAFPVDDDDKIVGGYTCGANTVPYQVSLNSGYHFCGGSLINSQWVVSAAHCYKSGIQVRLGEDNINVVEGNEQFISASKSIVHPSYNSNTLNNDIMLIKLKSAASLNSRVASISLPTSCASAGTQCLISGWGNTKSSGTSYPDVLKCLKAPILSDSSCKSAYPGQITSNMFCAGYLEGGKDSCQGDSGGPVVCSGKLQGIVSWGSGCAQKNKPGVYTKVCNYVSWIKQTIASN

[5] = target: T2, Urokinase-type plasminogen activator (Homo sapiens, UniProt P00749); experiment: Inhibition constant against Urokinase
[6] = system: HEp-2; experiment: Minimum concentration required for the complete blockage of virus induced cell […]; NB means no blockage of cell fusion at the highest concentration where there is cytotoxicity at 100 uM; type: functional, cell-based; settings: Homo sapiens
[7] = system: HEp-2; experiment: Minimum concentration required for the complete blockage of virus induced cell […]; NB means no blockage of cell fusion at the highest concentration where there is cytotoxicity at 10 uM; type: functional, cell-based; settings: Homo sapiens
[8] = system: HEp-2; experiment: Minimum concentration required for the complete blockage of virus induced cell division.; type: functional, cell-based; settings: Homo sapiens
Method in brief: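 HEp-2 cells (MEM + 10% FBS, passages 370–376, mycoplasma-free) seeded to ~10^6 cells/well at 72 h; RS virus A2 strain adsorbed at 0.1 MOI for 2 h at 36 °C. Wells rinsed, then given inhibitor at 100, 10, 1.0, 0.5 or 0.1 in MEM with 2% FBS and 1% Me2SO. Fusion blockage and toxicity scored at 72 h.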

[9] = target: T2, Urokinase-type plasminogen activator; experiment: Inhibition constant against Urokinase; nonlinear kinetics
Method in brief: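 Amidase assay with urokinase on the substrate L-pyroglutamylglycyl-L-arginine p-nitroanilide (S-2444), run at pH 8.1 and 37 °C. Ki was read from a Dixon plot: the reciprocal of initial velocity was plotted against inhibitor concentration at two substrate concentrations.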

Chain of Plasminogen (P00747 97-580 limits assumed): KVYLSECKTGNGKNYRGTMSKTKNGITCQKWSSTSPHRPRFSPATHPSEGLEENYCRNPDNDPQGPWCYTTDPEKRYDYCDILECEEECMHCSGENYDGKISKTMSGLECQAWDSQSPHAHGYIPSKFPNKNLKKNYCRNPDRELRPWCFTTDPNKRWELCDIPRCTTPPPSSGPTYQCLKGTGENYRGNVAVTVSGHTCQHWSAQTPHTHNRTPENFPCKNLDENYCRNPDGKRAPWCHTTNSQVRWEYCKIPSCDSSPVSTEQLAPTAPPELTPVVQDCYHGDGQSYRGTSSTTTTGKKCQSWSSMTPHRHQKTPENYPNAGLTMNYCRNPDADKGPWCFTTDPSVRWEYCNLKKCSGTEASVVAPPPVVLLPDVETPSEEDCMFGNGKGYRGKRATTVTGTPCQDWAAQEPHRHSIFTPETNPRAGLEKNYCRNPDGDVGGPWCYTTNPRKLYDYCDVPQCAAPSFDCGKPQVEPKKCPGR
Chain of Plasminogen (P00747 581-810 limits assumed): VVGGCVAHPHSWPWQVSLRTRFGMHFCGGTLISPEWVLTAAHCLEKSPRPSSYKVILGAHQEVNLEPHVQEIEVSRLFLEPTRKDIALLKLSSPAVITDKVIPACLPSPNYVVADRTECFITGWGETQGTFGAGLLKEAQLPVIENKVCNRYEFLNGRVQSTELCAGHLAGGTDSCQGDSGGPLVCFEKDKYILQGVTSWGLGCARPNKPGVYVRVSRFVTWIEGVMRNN

| Ki [2] | Ki [3] | Ki [4] | Ki [5] | Ki [9] | Structure (SMILES) | Concentration [1] | Concentration [6] | Concentration [7] | Concentration [8] |
| --- | --- | --- | --- | --- | --- | --- | --- | --- | --- |
| 111 µM | 13.1 µM | – | – | – | N=C(N)c1ccc(Cn2ccc3ccccc32)cc1 | 1 µM | – | – | – |
| 2.93 µM | 11.1 µM | 3.2 µM | 9.96 µM | – | N=C(N)c1ccc2c(ccn2CCCCn2ccc3cc(C(=N)N)ccc32)c1 | 10 µM | – | – | – |
| > 400 µM | 164 µM | 3.44 µM | > 200 µM | – | N=C(N)c1ccc(Cn2ccc3cc([N+](=O)[O-])ccc32)cc1 | – | Cytotoxic | – | – |
| 8.19 µM | – | – | 17.8 µM | – | N=C(N)c1ccc(OCCCOc2ccc(-c3nc4ccc(C(=N)N)cc4[nH]3)cc2)cc1 | – | – | – | – |
| > 1000 µM | 1510 µM | > 1000 µM | > 100 µM | – | N=C(N)c1ccc2c(C(=O)C(F)(F)F)c[nH]c2c1 | – | Cytotoxic | – | – |
| 60 µM | 24.8 µM | 3.18 µM | – | – | N=C(N)c1ccc(Cn2ccc3cc(C(=N)N)ccc32)cc1 | 10 µM | – | – | – |
| 164 µM | 15.4 µM | 16.8 µM | – | – | N=C(N)c1ccc2c(ccn2Cc2cccc(N)c2)c1 | – | Cytotoxic | – | – |
| 3.83 µM | – | – | 8 µM | – | N=C(N)c1ccc(OCCCCCOc2ccc(-c3nc4cc(C(=N)N)ccc4[nH]3)cc2)cc1 | – | – | Cytotoxic | – |
| > 400 µM | 42.8 µM | 137 µM | 280 µM | – | CCn1ccc2cc(C(=N)N)ccc21 | 10 µM | – | – | – |
| ~200 µM | 3.94 µM | 4.67 µM | – | nonlinear kinectics | N=C(N)c1ccc2[nH]c(Oc3ccc(-c4nc5cc(C(=N)N)ccc5[nH]4)cc3)nc2c1 | – | Cytotoxic | – | – |
| – | – | – | – | – | N=C(N)c1ccc(OCCCCOc2ccc(-c3nc4cc(C(=N)N)ccc4[nH]3)cc2)cc1 | – | – | Cytotoxic | – |
| > 100 µM | 6.39 µM | 7.77 µM | – | – | N=C(N)c1ccc2c(ccn2Cc2cccc([N+](=O)[O-])c2)c1 | 10 µM | – | – | – |
| 844 µM | 20.1 µM | 15.4 µM | 191 µM | – | N=C(N)c1ccc2c(ccn2Cc2ccccc2)c1 | – | Cytotoxic | – | – |
| > 1000 µM | 1890 µM | > 1000 µM | > 100 µM | – | CC(=O)c1c[nH]c2cc(C(=N)N)ccc12 | – | Cytotoxic | – | – |
| 61.5 µM | 55 µM | 15.3 µM | 40.3 µM | – | CCC(=O)c1cc2ccc(C(=N)N)cc2[nH]1 | – | Cytotoxic | – | – |
| 43 µM | > 1000 µM | 25.5 µM | 10.6 µM | – | N=C(N)c1ccc2c(C=O)c[nH]c2c1 | – | – | – | – |
| – | – | – | – | – | N=C(N)c1ccc(OCCOc2ccc(-c3nc4cc(C(=N)N)ccc4[nH]3)cc2)cc1 | 10 µM | – | – | – |
| 65.6 µM | 22.4 µM | 8.29 µM | – | – | N=C(N)c1cccc(Cn2ccc3cc(C(=N)N)ccc32)c1 | 10 µM | – | – | – |
| > 700 µM | 47.8 µM | 5.31 µM | – | – | N=C(N)c1ccc(Cn2ccc3cc(C(=N)N)ccc32)c(Cl)c1 | 10 µM | – | – | – |
| > 200 µM | 176 µM | > 100 µM | 267 µM | – | N=C(N)c1ccc2c(C(=O)c3ccccc3)c[nH]c2c1 | – | Cytotoxic | – | – |
| > 1000 µM | 35.2 µM | 85.3 µM | 196 µM | – | Cn1ccc2cc(C(=N)N)ccc21 | – | – | – | – |
| 8.18 µM | – | – | 4.47 µM | – | N=C(N)c1ccc(OCCCCOc2ccc(-c3nc4ccc(C(=N)N)cc4[nH]3)cc2)cc1 | – | – | – | – |
| 112 µM | 7.68 µM | 29.1 µM | 131 µM | – | N=C(N)c1ccc2[nH]ccc2c1 | – | – | – | – |
| 100 µM | 4.8 µM | 5.31 µM | 40 µM | – | N=C(N)c1ccc2c(ccn2Cc2ccc([N+](=O)[O-])cc2N)c1 | 10 µM | – | – | – |
| 3.9 µM | – | – | 12 µM | – | N=C(N)c1ccc(OCCOc2ccc(-c3nc4ccc(C(=N)N)cc4[nH]3)cc2)cc1 | – | – | – | – |
| – | – | – | – | – | N=C(N)c1ccc(OCCCOc2ccc(-c3nc4cc(C(=N)N)ccc4[nH]3)cc2)cc1 | 10 µM | – | – | – |

| Structure (SMILES) | Ki [2] | Ki [3] | Ki [4] | Ki [5] | Ki [9] | Concentration [1] | Concentration [6] | Concentration [7] | Concentration [8] |
| --- | --- | --- | --- | --- | --- | --- | --- | --- | --- |
| N=C(N)c1ccc2nc(Cc3nc4ccc(C(=N)N)cc4[nH]3)[nH]c2c1 | 2.65 µM | – | – | – | – | – | – | – | 0.5 µM |
